In ChEMBL document CHEMBL4396947, “Synthesis and characterization of novel isoform-selective IP6K1 inhibitors” (Bioorg Med Chem Lett, 2019):
Values after ≈ are worked out from the molar mass of the structure shown.

Columns and labels:
[1] = biological target: Inositol hexakisphosphate kinase 2 (Homo sapiens, UniProt Q9UHH9); experiment: Inhibition of IP6K2 (unknown origin) in presence of ATP at Km concentration by Cheng-Prusoff equation analysis
How it was run: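 Purified IP6K isoforms run in the ADP-Glo Max kinase assay with 1 mM ATP. Measured IC50 values converted to Ki with the Cheng-Prusoff equation.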

[2] = biological target: CDK9/cyclin T1 (Homo sapiens) (UniProt O60563+P50750); experiment: Inhibition of recombinant full length human CDK9/CyclinT1 assessed as residual activity at 10 uM using KTFCGTPEYLAPE as substrate incubated for 40 mins in presence of [gamma-33P]ATP at Km concentration by radiometric assay relative to control; assay type: protein-complex assay
[3] = biological target: Serine/threonine-protein kinase pim-1 (Homo sapiens) (UniProt P11309); experiment: Inhibition of recombinant full length human PIM1 assessed as residual activity at 10 uM using KKRNRTLTV as substrate incubated for 40 mins in presence of [gamma-33P]ATP at Km concentration by radiometric assay relative to control
[4] = biological target: Mitogen-activated protein kinase kinase kinase 7 (Homo sapiens) (UniProt O43318); experiment: Inhibition of recombinant human TAK1 (1 to 303 residues) assessed as residual activity at 10 uM using casein as substrate incubated for 40 mins in presence of [gamma-33P]ATP at Km concentration by radiometric assay relative to control
[5] = Solubility of compound in pH 7.4 PBS at 100 ug/ml incubated for 2 hrs by LC-MS/MS analysis; assay type: physicochemical; conditions: buffer, pH 7.4, 2 h
[6] = biological target: 5'-AMP-activated protein kinase catalytic subunit alpha-1 (Homo sapiens) (UniProt Q13131); experiment: Inhibition of human full length recombinant AMPKalpha1 assessed as residual activity at 10 uM using AMARAASAAALAR as substrate incubated for 40 mins in presence of [gamma-33P]ATP at Km concentration by radiometric assay relative to control
[7] = biological target: Inositol hexakisphosphate kinase 1 (Homo sapiens, UniProt Q92551); experiment: Inhibition of IP6K1 (unknown origin) incubated for 30 mins using IP6 as substrate in presence of ATP by ADP-Glo reagent based luminescence assay; conditions: read-out: IC50
How it was run: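 Luminescent ADP-Glo Max format adapted for IP6K, with purified enzyme and ATP at 1 mM, which is consumed as the kinase reaction proceeds. IC50 taken from the resulting inhibition data.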

[8] = biological target: Serine/threonine-protein kinase 4 (Homo sapiens) (UniProt Q13043); experiment: Inhibition of full length recombinant human MST1 assessed as residual activity at 10 uM using KKSRGDYMTMQIG as substrate incubated for 40 mins in presence of [gamma-33P]ATP at Km concentration by radiometric assay relative to control
[9] = biological target: Vascular endothelial growth factor receptor 2 (Homo sapiens) (UniProt P35968); experiment: Inhibition of human recombinant KDR (790 to end residues) assessed as residual activity at 10 uM using myelin basic protein as substrate incubated for 40 mins in presence of [gamma-33P]ATP at Km concentration by radiometric assay relative to control
[10] = biological target: cAMP-dependent protein kinase catalytic subunit alpha (Homo sapiens) (UniProt P17612); experiment: Inhibition of recombinant full length human PRKACA assessed as residual activity at 10 uM using LRRASLG as substrate incubated for 40 mins in presence of [gamma-33P]ATP at Km concentration by radiometric assay relative to control
Homo sapiens [11] = species: Homo sapiens; experiment: Inhibition of recombinant human PKBalpha S478G mutant assessed as residual activity at 10 uM using GRPRTSSFAEGKK as substrate incubated for 40 mins in presence of [gamma-33P]ATP at Km concentration by radiometric assay relative to control
Homo sapiens [12] = species: Homo sapiens; experiment: Inhibition of recombinant human PAK2 L150F/P225T/A339 deletion/V383I mutant (3 to end residues) assessed as residual activity at 10 uM using KEAKEKRQEQIAKR as substrate incubated for 40 mins in presence of [gamma-33P]ATP at Km concentration by radiometric assay relative to control
[13] = biological target: Tyrosine-protein kinase receptor TYRO3 (Homo sapiens) (UniProt Q06418); experiment: Inhibition of recombinant human RSE (451 to end residues) assessed as residual activity at 10 uM using KVEKIGEGTYGVV as substrate incubated for 40 mins in presence of [gamma-33P]ATP at Km concentration by scintillation counting method relative to control
[14] = biological target: Protein kinase C theta type (Homo sapiens) (UniProt Q04759); experiment: Inhibition of recombinant full length human PKCtheta assessed as residual activity at 10 uM using histone H1 as substrate incubated for 40 mins in presence of [gamma-33P]ATP at Km concentration by radiometric assay relative to control
[15] = biological target: Protein kinase C alpha type (Homo sapiens) (UniProt P17252); experiment: Inhibition of recombinant full length human PKCalpha assessed as residual activity at 10 uM using histone H1 as substrate incubated for 40 mins in presence of [gamma-33P]ATP at Km concentration by radiometric assay relative to control
[16] = biological target: CDK6/cyclin D3 (Homo sapiens) (UniProt P30281+Q00534); experiment: Inhibition of human full length recombinant CDK6/cyclinD3 assessed as residual activity at 10 uM using Histone H1 as substrate incubated for 40 mins in presence of [gamma-33P]ATP at Km concentration by radiometric assay relative to control; assay type: protein-complex assay
[17] = biological target: PI3K p110 beta/p85 alpha (Homo sapiens) (UniProt P27986+P42338); experiment: Inhibition of recombinant full length human PI3K p110beta/p85alpha assessed as residual activity at 10 uM incubated for 40 mins in presence of [gamma-33P]ATP at Km concentration by radiometric assay relative to control; assay type: protein-complex assay
[18] = biological target: Tyrosine-protein kinase Lyn (Homo sapiens) (UniProt P07948); experiment: Inhibition of full length recombinant human LYN assessed as residual activity at 10 uM using poly (Glu,Tyr) 4:1 as substrate incubated for 40 mins in presence of [gamma-33P]ATP at Km concentration by radiometric assay relative to control
[19] = biological target: cGMP-dependent protein kinase 1 (Homo sapiens) (UniProt Q13976); experiment: Inhibition of recombinant full length human PKG1alpha assessed as residual activity at 10 uM using RRRLSFAEPG as substrate incubated for 40 mins in presence of [gamma-33P]ATP at Km concentration by radiometric assay relative to control
[20] = biological target: Tyrosine-protein kinase JAK2 (Homo sapiens) (UniProt O60674); experiment: Inhibition of human recombinant JAK2 (808 to end residues) assessed as residual activity at 10 uM using KTFCGTPEYLAPE as substrate incubated for 40 mins in presence of [gamma-33P]ATP at Km concentration by radiometric assay relative to control
[21] = system: Eukaryotic elongation factor 2 kinase (Homo sapiens), O00418 [H23R]; experiment: Inhibition of recombinant human eEF2K H23R mutant (2 to end residues) assessed as residual activity at 10 uM using RKKFGESEKTKTK as substrate incubated for 40 mins in presence of [gamma-33P]ATP at Km concentration by radiometric assay relative to control

Sequence of Vascular endothelial growth factor receptor 2 (Homo sapiens) (P35968 whole entry): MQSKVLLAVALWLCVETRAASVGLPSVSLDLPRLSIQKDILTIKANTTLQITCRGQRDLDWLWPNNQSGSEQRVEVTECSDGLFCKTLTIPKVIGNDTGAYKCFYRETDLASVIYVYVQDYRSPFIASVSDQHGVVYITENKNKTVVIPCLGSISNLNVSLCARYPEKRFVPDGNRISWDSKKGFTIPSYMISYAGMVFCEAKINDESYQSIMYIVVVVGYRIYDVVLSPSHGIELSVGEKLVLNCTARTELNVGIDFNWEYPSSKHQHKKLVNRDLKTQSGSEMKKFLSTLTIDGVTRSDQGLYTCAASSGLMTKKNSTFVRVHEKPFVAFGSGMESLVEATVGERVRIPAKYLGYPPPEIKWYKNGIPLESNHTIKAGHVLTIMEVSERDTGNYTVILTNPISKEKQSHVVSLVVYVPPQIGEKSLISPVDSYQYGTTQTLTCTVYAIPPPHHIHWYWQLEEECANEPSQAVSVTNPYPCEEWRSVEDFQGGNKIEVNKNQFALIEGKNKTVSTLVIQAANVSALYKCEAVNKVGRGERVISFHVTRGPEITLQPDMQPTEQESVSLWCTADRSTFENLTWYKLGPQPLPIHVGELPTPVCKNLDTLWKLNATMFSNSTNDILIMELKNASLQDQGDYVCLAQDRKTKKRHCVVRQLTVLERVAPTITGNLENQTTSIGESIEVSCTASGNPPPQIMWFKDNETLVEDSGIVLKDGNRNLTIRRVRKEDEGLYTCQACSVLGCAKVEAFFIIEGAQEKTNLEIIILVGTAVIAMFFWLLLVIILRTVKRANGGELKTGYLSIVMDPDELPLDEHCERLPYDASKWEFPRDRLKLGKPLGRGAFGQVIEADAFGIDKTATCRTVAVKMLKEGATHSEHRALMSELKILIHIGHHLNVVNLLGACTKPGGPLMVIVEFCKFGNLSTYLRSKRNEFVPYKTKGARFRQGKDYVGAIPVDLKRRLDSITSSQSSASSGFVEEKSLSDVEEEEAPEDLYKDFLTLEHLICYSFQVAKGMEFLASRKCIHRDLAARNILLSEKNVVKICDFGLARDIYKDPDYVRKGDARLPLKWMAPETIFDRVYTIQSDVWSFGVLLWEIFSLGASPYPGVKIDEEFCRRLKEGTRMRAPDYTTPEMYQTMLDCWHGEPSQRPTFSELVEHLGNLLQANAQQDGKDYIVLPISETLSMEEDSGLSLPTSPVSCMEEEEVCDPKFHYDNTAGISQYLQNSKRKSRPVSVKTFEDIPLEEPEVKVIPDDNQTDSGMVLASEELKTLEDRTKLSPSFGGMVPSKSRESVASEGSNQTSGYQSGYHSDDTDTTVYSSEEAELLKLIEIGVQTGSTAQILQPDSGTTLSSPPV
Sequence of Inositol hexakisphosphate kinase 2 (Q9UHH9 whole entry, canonical isoform): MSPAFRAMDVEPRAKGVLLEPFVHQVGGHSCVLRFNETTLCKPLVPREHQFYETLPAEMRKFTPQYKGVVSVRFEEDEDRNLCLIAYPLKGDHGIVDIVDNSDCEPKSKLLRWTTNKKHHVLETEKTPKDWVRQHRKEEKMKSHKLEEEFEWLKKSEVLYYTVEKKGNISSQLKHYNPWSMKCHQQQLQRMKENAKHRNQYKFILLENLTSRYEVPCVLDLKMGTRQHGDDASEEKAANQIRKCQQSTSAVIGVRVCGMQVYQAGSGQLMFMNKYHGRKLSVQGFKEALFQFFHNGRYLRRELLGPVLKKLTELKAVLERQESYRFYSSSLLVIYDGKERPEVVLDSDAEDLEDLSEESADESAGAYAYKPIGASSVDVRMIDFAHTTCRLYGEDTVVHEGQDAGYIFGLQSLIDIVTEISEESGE
Sequence of cGMP-dependent protein kinase 1 (Homo sapiens) (Q13976 whole entry): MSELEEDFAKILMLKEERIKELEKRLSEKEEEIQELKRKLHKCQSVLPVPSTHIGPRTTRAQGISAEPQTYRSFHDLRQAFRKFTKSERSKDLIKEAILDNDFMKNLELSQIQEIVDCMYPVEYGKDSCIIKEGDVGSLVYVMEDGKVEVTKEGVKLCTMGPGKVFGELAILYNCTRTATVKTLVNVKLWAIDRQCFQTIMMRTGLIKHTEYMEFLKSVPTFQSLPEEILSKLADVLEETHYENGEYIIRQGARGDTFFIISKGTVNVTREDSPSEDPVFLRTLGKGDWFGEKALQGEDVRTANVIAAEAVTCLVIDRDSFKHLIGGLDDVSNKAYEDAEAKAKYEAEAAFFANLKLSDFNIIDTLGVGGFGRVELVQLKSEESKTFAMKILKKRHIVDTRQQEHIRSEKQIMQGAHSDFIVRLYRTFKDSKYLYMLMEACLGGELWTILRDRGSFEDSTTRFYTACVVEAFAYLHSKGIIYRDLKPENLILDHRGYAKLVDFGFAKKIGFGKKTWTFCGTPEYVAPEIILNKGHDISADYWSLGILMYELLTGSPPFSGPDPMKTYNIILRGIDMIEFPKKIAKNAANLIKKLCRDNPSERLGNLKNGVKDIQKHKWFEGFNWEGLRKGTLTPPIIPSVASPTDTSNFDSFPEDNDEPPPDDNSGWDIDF
Sequence of Tyrosine-protein kinase Lyn (Homo sapiens) (P07948 2-512 limits assumed): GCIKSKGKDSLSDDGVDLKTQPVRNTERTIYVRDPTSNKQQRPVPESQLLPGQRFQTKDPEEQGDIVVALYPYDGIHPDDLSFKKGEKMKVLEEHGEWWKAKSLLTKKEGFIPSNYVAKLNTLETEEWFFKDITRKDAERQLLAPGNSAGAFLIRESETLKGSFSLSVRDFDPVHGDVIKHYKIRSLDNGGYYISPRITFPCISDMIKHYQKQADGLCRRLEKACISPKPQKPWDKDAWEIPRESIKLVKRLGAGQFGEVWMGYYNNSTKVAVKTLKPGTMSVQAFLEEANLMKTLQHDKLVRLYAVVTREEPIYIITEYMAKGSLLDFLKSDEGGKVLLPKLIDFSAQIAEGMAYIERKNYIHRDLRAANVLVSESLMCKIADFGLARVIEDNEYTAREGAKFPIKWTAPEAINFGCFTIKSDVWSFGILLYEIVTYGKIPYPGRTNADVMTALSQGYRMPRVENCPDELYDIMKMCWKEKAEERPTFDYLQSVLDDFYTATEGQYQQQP
Sequence of 5'-AMP-activated protein kinase catalytic subunit alpha-1 (Homo sapiens) (Q13131 whole entry, looked up): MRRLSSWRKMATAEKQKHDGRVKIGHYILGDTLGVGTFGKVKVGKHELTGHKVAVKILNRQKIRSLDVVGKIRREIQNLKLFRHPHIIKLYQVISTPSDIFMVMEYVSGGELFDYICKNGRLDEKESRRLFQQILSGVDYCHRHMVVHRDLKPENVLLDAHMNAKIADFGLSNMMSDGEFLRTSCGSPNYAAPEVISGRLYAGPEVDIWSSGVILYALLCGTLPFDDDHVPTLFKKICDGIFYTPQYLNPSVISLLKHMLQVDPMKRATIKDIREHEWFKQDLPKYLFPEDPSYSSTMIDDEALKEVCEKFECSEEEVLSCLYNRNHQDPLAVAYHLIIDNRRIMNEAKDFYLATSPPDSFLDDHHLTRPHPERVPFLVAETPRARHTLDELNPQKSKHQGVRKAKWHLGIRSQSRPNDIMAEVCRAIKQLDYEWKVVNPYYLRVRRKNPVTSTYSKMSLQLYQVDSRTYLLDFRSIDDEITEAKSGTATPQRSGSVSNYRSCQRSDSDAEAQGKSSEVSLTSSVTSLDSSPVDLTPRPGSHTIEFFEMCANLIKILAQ
Sequence of Tyrosine-protein kinase receptor TYRO3 (Homo sapiens) (Q06418 whole entry): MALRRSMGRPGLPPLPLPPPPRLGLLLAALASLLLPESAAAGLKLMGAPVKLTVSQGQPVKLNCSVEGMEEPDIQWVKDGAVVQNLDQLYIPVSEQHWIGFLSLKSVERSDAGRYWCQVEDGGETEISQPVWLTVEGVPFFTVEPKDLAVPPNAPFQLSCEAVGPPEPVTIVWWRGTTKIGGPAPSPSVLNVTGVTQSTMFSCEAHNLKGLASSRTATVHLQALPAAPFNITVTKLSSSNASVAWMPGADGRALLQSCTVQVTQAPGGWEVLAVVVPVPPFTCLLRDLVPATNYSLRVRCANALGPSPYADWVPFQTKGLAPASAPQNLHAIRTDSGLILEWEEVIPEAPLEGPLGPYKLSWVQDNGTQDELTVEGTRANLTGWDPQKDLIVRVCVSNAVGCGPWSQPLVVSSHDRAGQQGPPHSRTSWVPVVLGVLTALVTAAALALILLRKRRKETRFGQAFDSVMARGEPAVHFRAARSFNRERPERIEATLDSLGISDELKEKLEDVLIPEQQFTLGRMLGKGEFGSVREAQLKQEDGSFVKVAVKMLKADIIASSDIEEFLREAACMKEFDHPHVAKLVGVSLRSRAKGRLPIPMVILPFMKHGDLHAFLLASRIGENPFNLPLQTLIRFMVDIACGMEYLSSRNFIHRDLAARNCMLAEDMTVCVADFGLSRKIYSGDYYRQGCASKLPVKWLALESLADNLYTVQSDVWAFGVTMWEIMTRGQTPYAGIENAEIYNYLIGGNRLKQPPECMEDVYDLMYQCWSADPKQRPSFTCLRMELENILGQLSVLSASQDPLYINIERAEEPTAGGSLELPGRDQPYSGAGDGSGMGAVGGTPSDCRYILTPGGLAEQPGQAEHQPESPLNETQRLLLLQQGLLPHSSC
Sequence of Mitogen-activated protein kinase kinase kinase 7 (Homo sapiens) (O43318 whole entry, the tested form may be a part): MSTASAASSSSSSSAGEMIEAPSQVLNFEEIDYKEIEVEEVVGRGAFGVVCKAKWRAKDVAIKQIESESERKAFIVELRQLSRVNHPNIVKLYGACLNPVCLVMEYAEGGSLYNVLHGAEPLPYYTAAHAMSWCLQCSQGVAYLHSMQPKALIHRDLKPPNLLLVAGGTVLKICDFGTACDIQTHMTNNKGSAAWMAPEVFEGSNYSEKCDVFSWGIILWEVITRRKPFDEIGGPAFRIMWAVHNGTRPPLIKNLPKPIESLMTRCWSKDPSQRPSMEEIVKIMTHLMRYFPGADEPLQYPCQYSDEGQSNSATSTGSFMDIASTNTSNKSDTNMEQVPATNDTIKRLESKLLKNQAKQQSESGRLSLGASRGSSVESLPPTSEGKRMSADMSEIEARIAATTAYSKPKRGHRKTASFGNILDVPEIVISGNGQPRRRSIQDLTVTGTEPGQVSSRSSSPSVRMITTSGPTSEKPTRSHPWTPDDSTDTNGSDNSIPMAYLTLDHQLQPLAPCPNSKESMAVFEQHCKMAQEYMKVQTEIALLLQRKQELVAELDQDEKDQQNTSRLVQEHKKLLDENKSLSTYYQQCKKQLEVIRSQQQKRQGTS

## COc1ccc2c(CCNc3nc(NCc4ccc(=O)[nH]c4)c4nc[nH]c4n3)c[nH]c2c1
[1]
  Ki: 4880 nM
[2]
  Activity: 79%
[3]
  Activity: 82%
[4]
  Activity: 66%
[5]
  solubility: 51 µg/mL (≈ 118 µM)
[6]
  Activity: 97%
[7]
  IC50: 750 nM
[8]
  Activity: 82%
[9]
  Activity: 60%
[10]
  Activity: 77%
Homo sapiens [11]
  Activity: 84%
Homo sapiens [12]
  Activity: 98%
[13]
  Activity: 91%
[14]
  Activity: 87%
[15]
  Activity: 86%
[16]
  Activity: 82%
[17]
  Activity: 93%
[18]
  Activity: 86%
[19]
  Activity: 97%
[20]
  Activity: 96%
[21]
  Activity: 46%
